An excerpt weighted towards active compounds, which were near 0.44% of everything screened.
S100A4 inh HTS = blocks human S100A4 binding to myosin IIA peptide | S100A4/TAMRA-MyoIIA peptide fluorescence polarization | inhibition, % at 10.7 µM | 360,000 compounds, 0.14% hits;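 active = mean inhibition of at least 70% across replicates, with every replicate also reaching that level; inconclusive = mean inhibition reaches 70% but some replicates fall short; inactive = mean inhibition below 70%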
Target sequence (P26447 whole entry, looked up): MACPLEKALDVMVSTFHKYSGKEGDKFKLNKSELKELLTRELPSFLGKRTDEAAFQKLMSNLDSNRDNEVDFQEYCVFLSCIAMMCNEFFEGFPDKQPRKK
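assay system = human S100A4 monomer with TAMRA-labelled myosin IIA peptide | also added = labelled myosin peptide probe, 5 nM | incubation = 5 min between mix addition and reading | control set = DMSO and TFP controls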
FN deposit inh = fibronectin deposition inhibition. AID 743247. inhibition, % at 12.6 µM. AH1F fibroblasts, Alexa488-fibronectin deposition fluorescence, overnight. 350,000 compounds, 0.086% hits;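 active = mean inhibition across replicates of 30% or more, regardless of how many single replicates reach that level; inconclusive = mean under 30% yet at least half of replicates reach 30%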
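Test system: AH1F fibroblast monolayer depositing Alexa488-labelled fibronectin into matrix. Input: 10000 cells per well. Technique: fluorescence, ex 485 nm, em 525 nm. Buffer or medium: DMEM plus 2% serum, read in PBS. Timing: 1 h cell adhesion before compound, then overnight fibronectin incubation. Compound: single dose, pinned. Read-out basis: inhibition from reduced deposited-fibronectin fluorescence.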
PDI inh = blocks human protein disulfide isomerase activity; AID 588391; inhibition, % at 10 µM; PDI insulin aggregation turbidity, A650, 90 min; 350,000 compounds, 0.052% hits; P07237;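 active = mean inhibition across replicates of 30% or more, whatever share of single replicates reach that level; inconclusive = mean inhibition below 30% while every single replicate reaches 30%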
Target sequence (P07237 whole entry, looked up): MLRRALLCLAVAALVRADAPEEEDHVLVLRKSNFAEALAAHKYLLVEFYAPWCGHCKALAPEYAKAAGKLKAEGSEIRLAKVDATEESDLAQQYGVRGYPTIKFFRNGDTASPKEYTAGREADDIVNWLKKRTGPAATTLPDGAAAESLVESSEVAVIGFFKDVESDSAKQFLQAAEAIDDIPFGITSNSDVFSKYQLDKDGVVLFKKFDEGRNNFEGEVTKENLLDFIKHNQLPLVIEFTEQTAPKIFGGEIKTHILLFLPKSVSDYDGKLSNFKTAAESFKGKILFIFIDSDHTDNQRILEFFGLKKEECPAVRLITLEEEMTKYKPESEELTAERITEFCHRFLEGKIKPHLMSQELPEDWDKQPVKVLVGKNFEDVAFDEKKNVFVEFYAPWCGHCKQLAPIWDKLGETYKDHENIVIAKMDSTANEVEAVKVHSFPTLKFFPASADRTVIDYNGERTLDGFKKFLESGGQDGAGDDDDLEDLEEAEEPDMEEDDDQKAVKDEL
ERp5 inh = ERp5 (human) disulfide isomerase inhibition; 350,000 compounds, 0.05% hits; ERp5 insulin aggregation, absorbance 650 nm, 90 min; inhibition, % at 9.99 µM;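 active = mean replicate inhibition above about 25%, with every replicate also reaching it, limit read from the data, passing the limit was not always enough; inconclusive = only one of those two criteria met; inactive = neither criterion met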
PglD DTNB = inhibitors of Campylobacter jejuni PglD acetyltransferase; purified PglD enzyme, DTNB colorimetric CoA detection; inhibition, % at 12.5 µM; 360,000 compounds, 0.098% hits; in the data active = inhibition above about 16%, passing the limit was not always enough; inconclusive = no clear call, values can overlap the other calls
RAD54 inh = inhibitors of human RAD54 branch migration; Q92698; RAD54 Holliday junction branch migration, FAM/BHQ fluorescence; inhibition, % at 10.4 µM; 360,000 compounds, 0.14% hits;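 active = mean normalized replicate activity at least 40 and at least half of replicates scoring 40 or more; inconclusive = only one of the two criteria met; inactive = mean below 40 and under half of replicates reaching 40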;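 also: inhibitors cause a drop in the FAM fluorescence signal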
A number is an active result; - = inactive; ? = inconclusive; . = not tested or not shown; + = active, no number; ! = repeats disagree.

SMILES	S100A4 inh HTS	FN deposit inh	PDI inh	ERp5 inh	PglD DTNB	RAD54 inh
C/C=C/c1cnc2c(c1)C(=O)N([C@H](C)CO)C[C@@H](C)[C@H](CN(C)Cc1ccc(F)cc1)O2	-	.	.	-	-	-
CC(C)CNC(=O)[C@@]1(c2ccc([N+](=O)[O-])cc2)CC(=O)N(CC23CC4CC(CC(C4)C2)C3)[C@@H]1c1ccc(CO)cc1	-	.	.	-	-	-
C/C=C/c1ccc2c(c1)O[C@H](CN(C)Cc1cncnc1)[C@H](C)CN([C@@H](C)CO)S2(=O)=O	-	-	.	28.7	-	-
O=C(O)CN1C(=O)/C(=C\c2ccc(OC(=O)c3ccco3)cc2)SC1=S	-	-	43.1	-	-	-
COc1ccc(NC(=O)Nc2cccc3c2O[C@H](CN(C)Cc2ccc4c(c2)OCO4)[C@@H](C)CN([C@@H](C)CO)C3=O)cc1	118.5	.	.	-	-	-
CCCCNC(=O)Nc1nc2ccc(CC)cc2s1	-	34	-	-	.	.
COc1ccc(-c2cc(NC=O)c3ncc(-c4cccc(C(=O)NCCN(C)C)c4)n3c2)c(OC)c1	-	.	-	-	-	-
CCN1CCN(c2cc(C)c3cc(NC(=S)N4CCN(c5ccc(F)cc5)CC4)ccc3n2)CC1	-	-	-	-	-	-
CC(=O)Nc1cccc2c1O[C@@H](CN(C)C(=O)OC(C)(C)C)[C@H](C)CN(C)C2=O	.	-	.	.	.	.
CC[n+]1c(/C=C/c2ccc(N(C)C)cc2)ccc2ccccc21	-	.	-	-	.	.
CC(=O)N1CCCCN2[C@@H](CO)[C@H](c3ccc(-c4cccc(C(=O)N(C)C)c4)cc3)[C@@H]2C1	102.5	.	.	-	-	-
CC(C)[C@H]1CC=CC[C@@H](C)Oc2ccccc2C(=O)N(C)[C@H](C)C(=O)N1 (mixture of isomers)	.	-	.	.	.	.
C[C@H](CO)N1C[C@H](C)[C@H](CN(C)Cc2ccncc2)Oc2c(NC(=O)C3CC3)cccc2C1=O	125.6	.	.	-	-	-
C[C@@H]1O[C@@H](O[C@H]2[C@H](O)[C@@H](O)[C@H](Oc3c(-c4ccc(O)cc4)oc4cc(O)cc(O)c4c3=O)O[C@@H]2CO)[C@H](O)[C@H](O)[C@H]1O	-	-	54.9	-	-	-
O=C(C[C@H]1C=C[C@@H](NC(=O)Nc2ccc(F)cc2)[C@H](CO)O1)NCc1cccc(F)c1	-	-	.	.	-	-
C/C=C/c1ccc2c(c1)O[C@@H](CN(C)S(C)(=O)=O)[C@H](C)CN([C@H](C)CO)S2(=O)=O	-	-	.	88.3	-	-
CCOC(=O)N1CCN(S(=O)(=O)c2ccc(C)c(C(=O)NC3CCCCC3)c2)CC1	127.3	-	-	-	-	-
C#CCOCCOCCOCCNc1nc(N2CCN(C(=O)[C@H](CCCCN)n3cc([C@@H](N)C(C)CC)nn3)CC2)nc(N2CCN(C(=O)[C@H](Cc3cc4ccccc4[nH]3)n3cc([C@@H](N)CC(C)C)nn3)CC2)n1 (stereo partly specified)	.	.	43.5	.	-	59.6
C[C@@H]1CCCCO[C@@H](CN(C)S(=O)(=O)c2ccccc2)[C@H](C)CN([C@H](C)CO)C(=O)c2cc(NC(=O)CCCN(C)C)ccc2O1	-	-	.	-	-	-
CCCCCC[n+]1ccccc1/C=C/c1ccc(N(C)C)cc1	92.9	-	-	-	-	-
CC(=O)c1ccc(C(=O)N(CCN(C)C)c2nc3c(Cl)cccc3s2)cc1	-	-	-	-	-	-
COc1ccc(S(=O)(=O)NCC2CCCN(Cc3cccc(C(C)=O)c3)C2)cc1 (stereo unspecified)	87.3	-	-	-	-	-
C[C@@H]1CN([C@H](C)CO)C(=O)c2ccccc2-c2ccccc2CO[C@H]1CN(C)C(=O)Oc1ccccc1	94	-	.	-	-	-
CN(C)CC#Cc1ccc([C@@H]2[C@H](CO)N3CCCCN(CC4CC4)C[C@@H]23)cc1	-	-	.	-	-	-
Cc1ccc2c(c1)Oc1ccc(NC(=O)CCl)cc1C(=O)N2	.	-	92	.	.	.
SMILES	S100A4 inh HTS	FN deposit inh	PDI inh	ERp5 inh	PglD DTNB	RAD54 inh
O=C(CC1CC1)N1[C@@H](CO)[C@@H]2c3ccccc3N(S(=O)(=O)c3ccc(F)cc3)C[C@@H]21	-	.	.	-	-	-
COc1ccc(CN(C)C[C@H]2OCCCC[C@@H](C)Oc3ccc(NC(=O)Nc4ccc5c(c4)OCO5)cc3C(=O)N([C@H](C)CO)C[C@H]2C)cc1	120.1	-	.	-	-	-
COc1ccc(C(=O)/C=C/c2ccccc2)c(O)c1	-	.	.	-	-	-
COc1cc(/C=C/C(=O)Nc2ccc(C)cc2)cc(OC)c1OC	.	-	-	.	.	.
CCC(=O)Nc1ccc2c(c1)OC[C@H](C)N(Cc1cccnc1)C[C@H](C)[C@@H](OC)CN(C)C2=O	-	-	.	.	.	.
C/C=C/CN(C(=O)C#Cc1ccccc1)[C@H](CO[Si](C)(C)C(C)(C)C)c1ccccc1	-	.	.	-	.	.
C[C@@H]1CCCCO[C@H](CN(C)S(=O)(=O)c2ccc(F)cc2)[C@@H](C)CN([C@H](C)CO)C(=O)c2cc(NS(=O)(=O)c3ccccc3)ccc2O1	-	.	.	-	-	-
C[C@H](CO)N1C[C@H](C)[C@@H](CN(C)S(=O)(=O)c2cccs2)OCCCC[C@H](C)Oc2ccc(NS(C)(=O)=O)cc2C1=O	106	.	.	-	-	-
COc1cc(NS(C)(=O)=O)ccc1Nc1c2ccccc2nc2ccccc12	-	-	-	-	-	55.8
C[C@@H]1CN([C@@H](C)CO)C(=O)c2ccccc2-c2ccccc2CO[C@@H]1CN(C)C(=O)Oc1ccccc1	-	-	.	-	-	-
Cc1ccc(S(=O)(=O)Nc2ccc3c(c2)C(=O)N([C@@H](C)CO)C[C@@H](C)[C@@H](CN(C)C(=O)NC2CCCCC2)O3)cc1	-	.	.	-	-	-
C[C@H]1CCCCO[C@H](CN(C)C(=O)c2ccccc2)[C@@H](C)CN([C@@H](C)CO)C(=O)c2cc(NC(=O)NC3CCCCC3)ccc2O1	113.9	-	.	-	-	-
CCOC(=O)Oc1c(OC)cc(C(=O)O[C@@H]2C[C@@H]3CN4CCc5c([nH]c6cc(OC)ccc56)[C@H]4C[C@@H]3[C@H](C(=O)OC)[C@H]2OC)cc1OC	-	-	34.5	?	-	-
CCCCOc1ccc(C(C)NC(=O)C2CCCN(S(=O)(=O)CCC)C2)cc1 (stereo unspecified)	.	33	-	.	-	-
Nc1ccc(C(=O)NN2C(=O)[C@H](Cl)C2c2ccc(Cl)cc2)cc1 (stereo partly specified)	-	-	56.1	-	.	.
COc1ccc(NC(=O)Nc2ccc3c(c2)C(=O)N([C@H](C)CO)C[C@H](C)[C@@H](CN(C)C(=O)C2CCCCC2)OCCCC[C@H](C)O3)cc1	-	.	.	29.6	-	-
COc1ccc(NC(=O)N(C)C[C@@H]2OCCCC[C@H](C)Oc3ccc(NS(=O)(=O)c4ccc(C)cc4)cc3C(=O)N([C@H](C)CO)C[C@H]2C)cc1	-	-	.	-	17	-
CCCC(=O)Nc1ccc2c(c1)OC[C@@H](C)N(C(=O)c1ccncc1)C[C@@H](C)[C@H](OC)CN(C)C2=O	-	-	.	-	-	-
CCN(CC)CC(=O)Nc1ccc(-c2nc3cc(NC(=O)CN(CC)CC)ccc3o2)cc1	.	.	-	.	-	-
Cc1cccn2c(=O)c3cc(C(=O)NCCN4CCOCC4)c(=N)n(Cc4ccc(F)cc4)c3nc12	-	-	-	-	-	-
CCCCC(=O)Nc1cc(N(C)C)nc2ccccc12	.	.	-	.	-	-

Source: PubChem BioAssay (Broad Institute)
